Screening data deposited in PubChem BioAssay by Johns Hopkins Ion Channel Center.
Hits are enriched below; roughly 3.5% of the tested compounds scored in any of these assays.
RGS4 act: RGS4 potentiators or activators, primary screen, cell-based, HEK293 M3R inducible RGS4, calcium flux; B-score at 10 µM; carbachol calcium flux Fluo4; hits give low values; AID 463111, 2010; actives 0.92% (n = 310,000);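 active = B-score of the integrated calcium signal more than 4 SD below the library mean, with starting fluorescence not abnormally high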;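 also: negative B-score means reduced calcium response which marks RGS4 activation or potentiation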
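Assay system: Inducible-RGS4 HEK293 cells carrying M3 receptor | Schedule: Compound preincubation 20 min at room temperature before agonist | Signal: Kinetic calcium fluorescence imaging with Fluo4-AM dye, 2 µM | Read-out basis: B score from integrated fluorescence ratio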
RGS4 block: RGS4 inhibitors, primary screen, cell-based, HEK293 M3R inducible RGS4, calcium flux | Regulator of G-protein signaling 4 (Homo sapiens), P49798 | Fluo-4 calcium flux; hits give high values; triggered by carbachol at its EC20 | B-score at 10 µM | actives 0.45% (n = 310,000) | AID 463165, 2010;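 active = B-score, a plate-corrected calcium signal, over three deviations above library mean, with baseline fluorescence within five deviations of library mean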;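 also: RGS4 expression induced by doxycycline in cells with stable M3 receptor; B-score is computed from the integrated fluorescence ratio over baseline after carbachol; higher B-score means a larger calcium signal and so more RGS4 inhibition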
Target sequence (P49798 whole entry, looked up): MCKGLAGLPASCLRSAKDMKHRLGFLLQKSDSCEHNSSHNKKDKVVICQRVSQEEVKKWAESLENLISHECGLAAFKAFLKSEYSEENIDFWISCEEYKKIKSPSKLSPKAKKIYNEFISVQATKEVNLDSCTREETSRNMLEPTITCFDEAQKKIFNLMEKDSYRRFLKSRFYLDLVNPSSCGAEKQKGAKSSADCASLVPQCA
MrgX1 agonist: agonists of human MrgX1 receptor, primary screen, HEK293 cells, Fluo-4 calcium flux; actives 0.44% (n = 310,000); Mas-related G-protein coupled receptor member X1 (Homo sapiens), Q96LB2; B-score at 10 µM; Fluo-4 calcium fluorescence, agonist mode; hits give high values;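 active = calcium response B-score plate-corrected fluorescence ratio at least 3 library SD, with starting fluorescence B-score inside 5 SD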
Target sequence (Q96LB2 whole entry, looked up): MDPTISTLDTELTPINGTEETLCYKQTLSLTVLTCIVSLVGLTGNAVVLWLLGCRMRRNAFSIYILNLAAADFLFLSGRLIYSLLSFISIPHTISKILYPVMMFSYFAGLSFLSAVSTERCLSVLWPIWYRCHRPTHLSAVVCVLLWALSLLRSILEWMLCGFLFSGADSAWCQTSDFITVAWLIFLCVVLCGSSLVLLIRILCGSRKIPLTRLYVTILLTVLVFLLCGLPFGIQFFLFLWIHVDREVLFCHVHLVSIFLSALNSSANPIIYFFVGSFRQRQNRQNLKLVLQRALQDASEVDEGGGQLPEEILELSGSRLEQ
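Material: HEK293 cells stably expressing human MrgX1 receptor | Quantity: 15,000 cells per well | Times: Cells plated overnight, dye loaded 0.5 h 37 °C, 0.5 h room temperature | Measured by: Kinetic Fluo-4 NW fluorescence of intracellular calcium | Control set: Positive and negative controls per plate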
MrgX1 allo act: positive allosteric modulators of MrgX1, primary screen, HEK293 cells, Fluo-4 calcium flux | actives 0.63% (n = 310,000) | B-score at 10 µM | Mas-related G-protein coupled receptor member X1 (Homo sapiens), Q96LB2 | FDSS; hits give high values | AID 588675, 2011;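 active = plate-corrected calcium response at least 3 library SD above typical, normal starting fluorescence, not activating the receptor alone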;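 also: compound read alongside a low EC10 to EC30 dose of BAM8-22 agonist; peak minus trough fluorescence over baseline measured at the second addition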
MrgX1 antagonist: antagonists of human MrgX1 receptor, primary screen, HEK293 cells, Fluo-4 calcium flux. B-score at 10 µM. AID 588676, 2011. actives 1.3% (n = 310,000). Mas-related G-protein coupled receptor member X1 (Homo sapiens), Q96LB2. BAM8-22 antagonism; hits give low values;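 active = calcium-response B-score plate-corrected more than 3 library SD below zero, starting fluorescence within 5 deviations, no agonist response on first addition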;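 also: peak minus trough fluorescence over baseline after final BAM8-22 challenge near maximal dose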
RGS4 inh valid: enhanced carbachol calcium response, M3R/RGS4 cells, RGS4 inhibitor project, cell-based, validation screen, HEK293 M3R/RGS4, calcium flux. actives 65% (n = 1,700). AID 492999, 2010. shares compounds with RGS4 block. calcium response, % at 10 µM. carbachol calcium Fluo-4 fluorescence; carbachol added at its EC20; 0 = buffer wells, 100 = carbachol control;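 active = duplicate-averaged calcium response above the buffer-only control mean plus 5 SD of those controls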;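 also: integrated fluorescence ratio F max minus min over baseline F0; higher response in RGS4-induced cells means RGS4 inhibition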
RGS4 uninduced: carbachol calcium response in non-induced M3R cells, confirmation, counter-screen for RGS4 inhibitor project, cell-based, HEK293 M3R; shares compounds with RGS4 block; carbachol calcium Fluo-4; submaximal (EC20) carbachol stimulus; buffer wells 0%, carbachol control wells 100%; activity (percent), % at 10 µM; actives 20% (n = 1,900); AID 493000, 2010; call rule not given here;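 also: RGS4 induction absent so cells express M3R without RGS4; higher means more calcium signal and flags a non-specific hit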
M3R basal Ca ctr: signal in non-induced cells without carbachol, RGS4 inhibitor counter-screen; actives 22% (n = 1,900); HEK293 M3R/RGS4 non-induced, Fluo-4 calcium, no carbachol; normalised: buffer wells 0%, carbachol wells 100%; shares compounds with RGS4 block; calcium response (agonist-mode artifact), % at 10 µM; AID 493001;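 active = duplicate-averaged calcium rise in uninduced cells above buffer wells' mean plus 5 SD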
Of the large screens only hits and unclear results are named; the others gave an inactive call (follow-up assays come after a bar, where shown).

Cc1ccc(-c2nc3c(c(=O)[nH]c(=O)n3Cc3ccccc3)n2Cc2ccccc2)o1	RGS4 block 8.2 (no result: MrgX1 agonist, MrgX1 allo act, MrgX1 antagonist) | RGS4 inh valid 24% | RGS4 uninduced inactive | M3R basal Ca ctr 7.0%
CCn1nc(NS(=O)(=O)c2ccc(F)cc2)c2cc3cccc(C)c3nc21	none | RGS4 inh valid inactive | RGS4 uninduced inactive | M3R basal Ca ctr inactive
CCOC(=O)[C@@H]1[C@H]2COc3cc(OC)ccc3[C@@H]2N2C(=O)N(c3ccc(Cl)cc3)C(=O)[C@@]12C	none | RGS4 inh valid inactive | RGS4 uninduced inactive | M3R basal Ca ctr inactive
Cc1ccc(C(c2sc3nc(C)nn3c2O)N2CCN(CCO)CC2)cc1 (stereo not given)	none
CC(O)(C#CCN1CCCC1)c1ccccc1 (stereo not given)	none
Cc1ccc(NC(=O)C(=Cc2ccc(C(=O)O)cc2)C(=O)Nc2ccc(C)cc2C)c(C)c1	RGS4 block 10.6 | RGS4 inh valid 18.5% | RGS4 uninduced inactive | M3R basal Ca ctr inactive
CCc1ccc(-c2nc(CS(=O)CC(=O)NCCCN3CCC(C)CC3)c(C)o2)cc1 (stereo not given)	none
O=C(O)CN1C(=O)/C(=C/c2ccccc2Cl)Oc2ccccc21	RGS4 block 6.45 | RGS4 inh valid 21.5% | RGS4 uninduced 31.0% | M3R basal Ca ctr inactive
C(=N\Nc1nc(-c2ccccc2)cs1)/c1cccnc1	none | RGS4 inh valid inactive | RGS4 uninduced inactive | M3R basal Ca ctr inactive
O=C1N/C(=N\S(=O)(=O)Cc2ccccc2)S/C1=C/c1cccc([N+](=O)[O-])c1	none
O=C(NCCC1=CCCCC1)C1CCN(S(=O)(=O)c2ccccc2C(F)(F)F)CC1	none
CCCC(=O)OCCNc1cc(Sc2nccn2C)c2nonc2c1[N+](=O)[O-]	RGS4 block 13 | RGS4 inh valid 59% | RGS4 uninduced inactive | M3R basal Ca ctr inactive
COC(=O)c1ccc(N2NC(=O)/C(=C/c3ccc(OC)c(OC)c3)C2=O)cc1	RGS4 block 6.18 | RGS4 inh valid 19.5% | RGS4 uninduced 40.5% | M3R basal Ca ctr inactive
CCSc1nc2c(c(-c3ccc(C)o3)c1C#N)CCCC2	none
Cc1cc(Cl)n2c(nc3cc(F)c(F)cc32)c1C#N	RGS4 block 7.5 (no result: MrgX1 agonist, MrgX1 allo act, MrgX1 antagonist) | RGS4 inh valid 13% | RGS4 uninduced inactive | M3R basal Ca ctr 9.5%
Cc1ncc(CO)c(/C=N/NC(=O)c2ccc(O)cc2)c1O	none | RGS4 uninduced inactive | M3R basal Ca ctr 8.0%
COc1ccc(OC)c(C2CC(c3c(-c4ccccc4)c4cc(Cl)ccc4[nH]c3=O)=NN2S(C)(=O)=O)c1 (stereo not given)	none | RGS4 uninduced 49% | M3R basal Ca ctr 36%
COc1cc(/C=C2/C(=O)NN(c3ccc(F)cc3)C2=O)cc(Cl)c1O	RGS4 block 6.2, MrgX1 agonist 30 | RGS4 inh valid 14% | RGS4 uninduced 35% | M3R basal Ca ctr 18%
O=C(CNC(c1ccccc1)c1ccccc1)Nc1c(F)cccc1F	none
O=C(COc1ccc(CO)cc1)Nc1ccc(F)cc1	none
CCOc1cccc(-c2c(C(=O)N/N=C/c3ccc(Br)cc3)nnn2-c2nonc2N)c1	RGS4 block 19 | RGS4 inh valid 38% | RGS4 uninduced 57% | M3R basal Ca ctr inactive
